This excerpt belongs to a sample that is enriched for hits.
D1 mod: D1 CRE-luciferase signal change, two-sided – cell-based, HEK293 D1, dopamine EC30, D1 allosteric modulator project, primary screen | D(1A) dopamine receptor (Homo sapiens), P21728 | dopamine EC30 potentiation; actives deviate in either direction | B-score at 10 µM | hit rate 5.9% among 58,000 | AID 641, 2007;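 active = luminescence count or its row- and column-corrected plate score outside the 99.7% band of the plate's sample wells, on either side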
Calb biofilm kill: clotrimazole potentiators killing Candida biofilms, primary screen, with clotrimazole, Alamar Blue; C. albicans biofilm + clotrimazole; inhibition, % at 6 µM; hit rate 0.14% among 85,000;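 active = inhibition above 20%; inactive = inhibition below 20%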;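 note: preformed 24 hr biofilms exposed to compound for 48 hr; 0% = biofilm without compound and 100% = blank killed by clotrimazole plus chlorhexidine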
AP complement: alternative complement pathway inhibitors, primary screen, biochemical, ELISA, human serum, orthogonally pooled compounds; LPS-coated ELISA, C3 deposition; tested in compound mixtures; inhibition, % at 5 µM; hit rate 0.08% among 62,000; AID 1235, 2008;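 active = inhibition above 30% in each of the two pooled mixtures holding the compound, so the lower value exceeds 30%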;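 note: 0% = serum in Mg-EGTA without compound and 100% = EDTA serum blank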
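Assay system: human serum alternative complement pathway, C3 deposition on LPS-coated wells; Dosing: 5 µM per compound in ten-compound mixtures; Detection: Anti-C3 ELISA, OD 450 nm; Buffer or medium: Mg2+-EGTA GVB++ buffer containing human serum at 1:15 dilution; Timing: 1 h at 37 °C; Replication: two different pools per compound.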
hDAT+cocaine: changed hDAT dopamine uptake under cocaine IC80, either direction, primary screen, cocaine antagonist project, cell-based, LLC-PK1 hDAT, [14C]-dopamine uptake, MLSMR; hit rate 1.3% among 110,000; B-score at 10 µM; Sodium-dependent dopamine transporter (Homo sapiens), Q01959; LLC-PK1 hDAT cells, [14C]-dopamine uptake with cocaine IC80; actives deviate in either direction;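 active = Z score or B-score, a plate-position-corrected score, falls beyond the plate's 99.7% confidence bounds, in either direction; inactive = both scores lie inside the 99.7% bounds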;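 note: scored against the spread of the other compound wells on the same plate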
Target sequence (Q01959 whole entry, looked up): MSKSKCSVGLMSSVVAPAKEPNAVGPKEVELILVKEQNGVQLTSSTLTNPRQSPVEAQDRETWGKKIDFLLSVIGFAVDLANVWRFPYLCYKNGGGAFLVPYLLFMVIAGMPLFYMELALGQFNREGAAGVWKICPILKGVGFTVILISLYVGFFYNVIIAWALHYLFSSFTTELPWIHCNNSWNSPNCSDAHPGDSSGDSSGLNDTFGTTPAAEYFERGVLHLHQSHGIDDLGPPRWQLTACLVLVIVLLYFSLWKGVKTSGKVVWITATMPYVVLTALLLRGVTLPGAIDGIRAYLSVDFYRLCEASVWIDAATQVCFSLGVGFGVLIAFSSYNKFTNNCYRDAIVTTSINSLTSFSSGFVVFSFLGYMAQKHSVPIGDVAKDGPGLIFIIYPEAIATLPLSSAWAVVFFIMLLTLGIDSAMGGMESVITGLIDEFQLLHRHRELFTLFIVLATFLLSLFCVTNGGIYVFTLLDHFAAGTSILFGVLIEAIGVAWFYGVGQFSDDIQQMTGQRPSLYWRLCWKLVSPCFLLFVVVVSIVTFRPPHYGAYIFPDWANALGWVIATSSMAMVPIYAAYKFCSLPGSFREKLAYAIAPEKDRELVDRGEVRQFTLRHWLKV
MMP-13 inhibitor: human MMP13 inhibitors, primary screen, biochemical, FRET peptide cleavage; Collagenase 3 (Homo sapiens), P45452; MMP-13 fTHP FRET cleavage, Mca fluorescence; inhibition, % at 4 µM; hit rate 0.07% among 65,000;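 active = inhibition above the mean of compound-free control plate wells plus 3 SD, cut at about 14% in these data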;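 note: 0% = DMSO wells and 100% = wells with reference MMP-13 inhibitor after basal subtraction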
An asterisk follows results filed as active; . = no result given.

SMILES	D1 mod	Calb biofilm kill	AP complement	hDAT+cocaine	MMP-13 inhibitor
O=S(=O)(NCc1ccccn1)c1ccccc1	.	1	.	-2.9*	.
COC(=O)[C@@H]1C[C@H]1[C@@H](NC(=O)c1cc(C)on1)c1ccccc1	.	.	.	0.13	.
C=CCCCCCCCC(=O)OC	.	.	.	0.3	.
COc1ccc(CCNC(=O)CCn2c(=O)oc3ccccc32)cc1	0.1	21*	9	0.89	-5
CN1CCN(C(=O)C23CCC(C)(c4nc5ccccc5nc42)C3(C)C)CC1 (stereo unspecified)	.	4	.	-0.31	.
Cc1ccc2cc(C#N)c(NCc3ccco3)nc2c1	6.7*	6	7	2.3	-101
Cc1noc(C)c1S(=O)(=O)Nc1ccc(O)c2c(=O)cc(-c3ccccc3Cl)oc12	.	.	.	-0.33	.
NNC(=O)CNC(c1ccccc1)c1cc(Br)ccc1NC(=O)c1ccccc1Br (stereo unspecified)	.	.	.	0.44	.
Cc1ccc(N2CC3=C(C2=O)C(c2ccccc2)NC(=O)N3C)cc1 (stereo unspecified)	.	.	.	-1.5*	.
Nn1c(N2CCCCC2)nc2ccccc21	.	1	.	0.28	.
Cc1oc(-c2ccc(Cl)cc2)nc1CN1CCC(C(=O)N2CCc3ccccc3C2)CC1	-0.63	8	16	2.6*	2
Cn1c(CN2CCCC2)nc2cc(NS(=O)(=O)c3ccccc3)ccc21	0.025	9	16	0.74	5
CC1(C)Cc2c(c(N3CCOCC3)nc3sc4c(NCc5ccco5)nnnc4c23)CS1	.	24*	.	1	0
CCOC(=O)c1ccc(NC(=O)C2CCN(S(=O)(=O)CC)CC2)cc1	-2.3	1	6	-7.3*	6
Cc1ccc(SCc2nc(-c3ccccc3)no2)cc1	-0.027	5	3	-0.49	3
Cc1ccc(-n2c(SCC(=O)NCc3cccs3)nnc2-c2ccoc2C)cc1	-0.061	1	6	2.6*	2
CCN(CC)S(=O)(=O)c1ccc(/C(O)=C(\C#N)c2nc3ccccc3n2C)cc1	-2.2*	11	11	1.7	5
O=C(/C=C\Nc1ccccn1)c1ccc(Cl)cc1	-6*	11	12	0.11	-3
CCCn1nc2cc(C(=O)NCc3ccc(OC)cc3)ccc2c1OCC	.	.	.	2.3*	.
CSc1nsc(SCC(=O)Nc2ccc(C(C)=O)cc2)n1	.	-1	.	-0.14	.
Cc1oc(-c2ccccc2F)nc1CN1CCC(C(=O)NCCC2=CCCCC2)CC1	.	2	15	-0.1	2
O=C(CN1CCC(n2nnc3cc(F)ccc32)CC1)Nc1ccc2c(c1)CCC2	-0.86	12	18	0.93	0
CCOc1ccc(-c2nc(CSCC(=O)NC3CCCc4ccccc43)c(C)o2)cc1 (stereo unspecified)	.	2	.	1.1	.
S=C(NC1CCCCC1)c1ccc2c(c1)OCO2	.	13	.	-1.3	.
Cc1cc(NC(=O)c2ccc3c(c2)OCCO3)no1	-6.4*	8	12	-0.36	0
SMILES	D1 mod	Calb biofilm kill	AP complement	hDAT+cocaine	MMP-13 inhibitor
COC(=O)Oc1ccc(/C=N/NC(=O)CSCc2ccccc2Br)cc1OC	.	.	.	1.2	.
CCCN1Cc2cccc(C(=O)Nc3ccc(C)cc3)c2C1=O	.	-4	.	-8*	.
Cc1nn(C)cc1CN(C)C(=O)c1nn2c(c1Cl)NC(c1cccs1)CC2C(F)(F)F (stereo unspecified)	-0.58	7	1	3.5*	7
O=C(O)C1CCCCC1C(=O)NCCc1c[nH]c2ccccc12 (stereo unspecified)	-5.1*	7	5	-0.96	2
CCOC(=O)/C(C#N)=C/Nc1ccccc1OC	.	.	.	-8.2*	.
Cc1cc(C)cc(OCC(=O)Nc2cccc(-c3nnc(-c4ccco4)o3)c2)c1	-3.4*	2	-3	0.13	-15
CCCn1nc2cc(C(=O)NC3CCc4ccccc43)ccc2c1OCC (stereo unspecified)	.	.	.	2.3*	.
CCN1CCN(c2cc(C)c3cc(NC(=O)c4ccc(OC)c(OC)c4)ccc3n2)CC1	.	9	.	2.6*	.
CC(Sc1nc(N2CCOCC2)nc(N2CCOCC2)n1)C(=O)Nc1ccccc1 (stereo unspecified)	0.48	-2	10	-0.37	-2
CCOC(=O)CC(=O)CSc1ccc2nnc(-c3ccccc3)n2n1	1	-1	5	0.88	-11
CC(=O)Oc1ccc(-c2cc3c(OC(C)=O)cc(OC(C)=O)cc3oc2=O)cc1	.	.	.	0.054	.
Cc1ccc(C)c(C(=O)n2cnnc2N)c1	-0.13	10	34*	-0.42	6
O=C(CN1CCCN(Cc2ccc(F)cc2Cl)C1=O)NCc1ccccc1	0.65	.	17	2.6*	2
C=CCN1C=C2C(=O)C(C)(OC(=O)CC)C(=O)C=C2C=C1CCCC (stereo unspecified)	.	.	.	-2.8*	.
O=C(Nc1ccc2c(c1)OCCO2)c1cccnc1	-3.2*	2	19	0.018	-8
CCN1CCN(c2cc(C)c3cc(NC(=O)Cc4ccccc4OC)ccc3n2)CC1	.	.	.	-0.6	.
O=C1CCN(S(=O)(=O)c2ccccc2)CCN1CCOCc1cccc(F)c1	.	.	.	-0.92	.
Cc1ccc(C)c(S(=O)(=O)NCc2ccc(C(=O)N3CCC(Cc4ccccc4)CC3)cc2)c1	.	7	.	3.5*	.
Cc1cccc(-n2ncc3c(N4CCCC4)ncnc32)c1	-7.3*	0	.	-0.87	-2
S=C1NC[C@H](CC2CCCCC2)N1CC1CCCCC1	.	.	.	-0.0037	.
C#CCOCCOCCOCCNc1nc(N2CCN(C(=O)C([C@@H](C)CC)n3cc(C(N)COC(=O)C(F)(F)F)nn3)CC2)nc(N2CCN(C(=O)[C@H](CCC(=O)O)n3cc(C(N)CC(C)C)nn3)CC2)n1 (stereo partly specified)	.	.	.	-0.45	.
Cc1cc(C)n2nc(C(=O)OCC(=O)Nc3ccc4c(c3)OCO4)nc2n1	-4.9*	1	-8	0.62	-3
COc1ccc(/C=N/NC(=O)C(=O)NCc2cccnc2)cc1OC	.	.	.	-1.7	.
CCCS(=O)(=O)c1c(S(=O)(=O)CCC)c2c(C)cccn2c1C(=O)OC	.	1	.	1.4*	.
COc1ccc(OC)c(-c2nnc(NC(=O)C(C)Sc3nncn3C)s2)c1 (stereo unspecified)	3.6	23*	11	0.95	0
CCOc1cccc(NC(=O)C2CCCN(S(=O)(=O)c3ccc(-n4cnnn4)cc3)C2)c1 (stereo unspecified)	1.1	6	-5	-0.04	-2
CC(=O)Nc1ccc(S(=O)(=O)N2CCN(C)CC2)cc1	.	1	.	-1.4	.
Cn1c(SCC(=O)N2CCOCC2)nc2sc3c(c2c1=O)CCCC3	0.012	-3	-5	0.95	2

High-throughput results from PubChem BioAssay.
